Sampled rows, rich in hits. Any-hit rate of the full collection: about 5.1%.
STAT1 blocker = inhibitors of IFN-gamma induced STAT1 signaling | inhibition, % at 5.5 µM | AID 920 | 200,000 compounds, 0.35% hits | NIH 3T3 STAT1-luciferase reporter, luminescence;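 active = inhibition above a set limit, the mean inhibition across all tested compounds plus 3 SD, cut at about 34% in these data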;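 note: 0% = IFN-gamma with DMSO and 100% = IFN-gamma with 300 µM nifuroxazide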
STAT3 blocker = STAT3 signaling inhibition; U3A cells, IL-6 STAT3-luciferase reporter, luminescence; host cell line lacks STAT1; inhibition, % at 5.5 µM; 190,000 compounds, 0.89% hits; AID 862;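 active = inhibition above the mean inhibition across all screened compounds plus 3 SD, cut at about 44% in these data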;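 note: 0% = DMSO only wells and 100% = 100 µM nifuroxazide control wells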
STAT1 act = STAT1 signaling activation | 200,000 compounds, 2.6% hits | NIH 3T3 STAT1-luciferase reporter, IFN-gamma, luminescence; 100% = IFN-gamma alone, no compound | activation (% of control), % at 5.5 µM | AID 932;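 active = activation above the screen-wide mean activation plus 3 SD, cut at about 130% in these data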;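 note: raw ratio to IFN-gamma control signal so 100% means no change and 0% no light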
STAT3 act = STAT3 signaling activation. U3A cells, IL-6 STAT3-luciferase reporter, luminescence; 100% = signal with IL-6 EC80 alone. activation (% of control), % at 5.6 µM. 190,000 compounds, 0.91% hits;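 active = activation above the screen-wide mean of compound activation plus 3 SD, cut at about 130% in these data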;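 note: 0% = background luminescence of wells with medium and substrate only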
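Material: STAT1-lacking human U3A cells, STAT3 luciferase reporter | Benchmarks: IL-6-only wells as 100% reference | Probe or stimulus: IL-6 (33 ng/mL) | Timing: Compound 1 h, then IL-6 6 h at 37 °C | Detection: Luminescence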
NF-kB expr up = compounds increasing NF-kB expression in human neuronal cells. NF-kB reporter expression; stronger effect = higher value. 190,000 compounds, 1.6% hits. fold change at 12.5 µM; in the data active = fold change above about 3.3
APP 5'UTR act = APP 5'UTR luciferase reporter activation. SH-SY5Y APP 5'UTR luciferase reporter, luminescence; zero percent = DMSO vehicle wells. activation, % at 2 µM. 190,000 compounds, 1% hits;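 active = activation above a set limit, based on mean plus 3 SD of controls, cut at about 140% in these data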
* = called active by the depositor; . = no result given.

SMILES	STAT1 blocker	STAT3 blocker	STAT1 act	STAT3 act	NF-kB expr up	APP 5'UTR act
CC(C)n1nnnc1SCC(=O)c1ccc2c(c1)OCCO2	-14	6	112	98	2.2	156*
Cc1ccc(CC(=O)Nc2cccnc2)cc1	2	8	96	96	0.85	-4
Nc1nc(F)cc(NCc2ccccc2)n1	-5	-3	103	105	1.1	-17
O=C1c2ccccc2NC(c2ccccc2Cl)N1N=C1CCCCCC1 (stereo unspecified)	-43	-7	139*	104	1.7	44
O=c1[nH]c2ccccc2nc1CCc1ccccc1	-52	12	145*	92	1.1	15
Nc1c(-c2ccccc2)cnn1-c1cccc(C(F)(F)F)c1	-48	3	143*	100	2.8	95
COc1cccc(N=c2oc3ccc(OC)cc3cc2-c2nc3ccccc3[nH]2)c1	-38	-56	135*	151*	3.1	90
Cc1ccc(-c2cc(=O)c3cc(Cl)ccc3[nH]2)cc1	-44	.	143*	.	1.8	138*
Cc1sc(=NC(=O)c2ccco2)n(C)c1-c1ccccc1	-11	39	110	70	5.1*	131
Cc1csc(Nc2ccc(Cl)cc2)n1	-46	10	138*	96	2.3	47
COc1ccc(S(=O)(=O)N2CC(O)CC2C(=O)OCc2nc3sc(C)c(C)c3c(=O)[nH]2)cc1 (stereo unspecified)	-9	12	108	97	1.1	8
CCn1nccc1C(=O)Nc1ccc(Cl)cn1	-18	4	116	100	1.8	13
Cc1cc(C(=O)CSc2ncccn2)c(C)n1Cc1ccco1	15	41	86	70	4.3*	141*
O=C(COC(=O)COc1ccc(Cl)cc1)NCc1cccs1	1	-10	101	106	1.2	-9
CO/N=C/c1ccc(N2CCN(C(=O)c3ccc(Cl)cc3Cl)CC2)c([N+](=O)[O-])c1	19	28	83	85	0.62	0
Cn1c(NCc2c[nH]c3ccccc23)nc2ccccc21	-43	-43	139*	141*	3.3*	113
O=C1CCC2S/C(=C/Nc3ccc(C(F)(F)F)cc3)C(=O)N12 (stereo unspecified)	66*	78*	38	35	0.28	-72
CCCCCCC(=O)N/N=C/c1ccco1	-2	-1	102	104	0.95	16
CCc1ccc(/C=C2\CN(CC)Cc3c2nc2ccccc2c3C(=O)O)cc1	-2	4	102	107	1.1	-5
Fc1ccc(NC(=S)Nc2nccs2)cc1	-11	21	110	86	9.1*	71
Oc1[nH]c2ccccc2c1N=Nc1ccccc1F	-58	-69	151*	154*	4.1*	66
Cc1cc(/C=c2/sc3nc4ccccc4n3c2=O)c(C)n1-c1ccccn1	86*	104*	23	13	0.17	-60
COc1ccc(CNC(=O)C(CCSC)NS(=O)(=O)c2ccccc2F)cc1 (stereo unspecified)	4	4	96	100	0.96	3
O=C(CN1C(=O)c2ccccc2S1(=O)=O)c1ccccc1	62*	65*	44	50	0.15	-3
COc1ccc(OCCC(=O)OCC(=O)NCc2ccccc2)cc1	-4	-7	104	102	1.1	3
SMILES	STAT1 blocker	STAT3 blocker	STAT1 act	STAT3 act	NF-kB expr up	APP 5'UTR act
O=C(CN1CCCc2ccccc21)N/N=C/c1ccc(O)cc1O	-28	-14	126	111	0.36	52
COc1ccc2[nH]c3c(NCCN(C(C)C)C(C)C)ncnc3c2c1	0	-7	100	110	0.94	8
Cc1cc(C(=O)CSc2nnc3ccccn23)c(C)n1-c1ccccc1	67*	96*	41	18	0.41	-20
O=C(Nc1ccc2c(c1)nc1n2CCOC1)c1ccco1	-23	5	121	99	1.7	47
Nc1[nH]c(N=NC(=O)c2ccc(Cl)cc2)c2ccccc12	-19	-13	117	106	1.3	17
CCCCSc1nnc2c(n1)[nH]c1ccccc12	-43	21	140*	80	2.3	30
O=C(c1cccs1)N1CCC(c2ccccc2)C1 (stereo unspecified)	-38	-1	135*	104	2.4	68

Screening results (PubChem)
